The test system of data set [1] is Rattus norvegicus. In words: Antiinflammatory activity in Wistar rat assessed as inhibition of carrageenan-induced paw edema administered orally at equimolar oral dose relative to 10 mg/kg flurbiprofen measured after 3 hrs of carrageenan challenge. It is filed as functional. Put shortly:
(§1)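 Adult Wistar rats of either sex, 150–200 g, n=6 per group, fasted 24 h with water allowed. Dosed orally in 0.5% CMC 1 h before 0.1 ml of 1% carrageenan in saline was injected subplantar into the right hind paw. Paw volume was read by plethysmometer at baseline, 3 h and 4 h. % inhibition = (Vc − Vt)/Vc × 100. ANOVA with Dunnett's test.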

Data set [2] concerns Rattus norvegicus. As to the kind of experiment: Antiinflammatory activity in Wistar rat assessed as inhibition of carrageenan-induced paw edema administered orally at equimolar oral dose relative to 10 mg/kg flurbiprofen measured after 4 hrs of carrageenan challenge. The format is functional. Put shortly: as §1
The test system of another data set is Mus musculus. As to the kind of experiment: Analgesic activity in Swiss albino mouse assessed as inhibition of tail withdrawal administered orally at equimolar oral dose relative to 10 mg/kg flurbiprofen after 4 hrs. It is filed as functional. Summed up:
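Tail immersion in Swiss albino mice of either sex, 25–30 g, n=6 per group, dosed orally as a suspension in 0.5% w/v CMC. The lower 5 cm of the tail was dipped in water held at 55 ± 0.5 °C. Reaction time (s) to tail withdrawal was recorded before dosing and 4 h after, with a 10 s cut-off.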

Data set [3] has as its system Rattus norvegicus. As to the kind of experiment: Gastrointestinal toxicity in rat assessed as gastric mucosal damage severity index administered at equimolar oral dose relative to 30 mg/kg flurbiprofen. Set-up: dose 30 mg/kg, route oral. It is filed as organism-based, Gastric mucosa. Particulars: in vivo. Put shortly:
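Wistar rats, n=6 per group, food withdrawn 24 h before oral dosing in 0.5% CMC, then given normal diet for 17 h before sacrifice. Stomachs were opened along the greater curvature and scored under a magnifier (0.5 redness to 3.0 for >5 ulcers). Severity index = mean treated score minus mean control score.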

For data set [4], the species on record is Rattus norvegicus. In words: Inhibition of lipid peroxidation in rat assessed as malondialdehyde level per 100 mg of tissue. It is filed as functional, organism-based. Summed up:
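Gastric mucosa taken from the ulcerogenicity rats was scraped, weighed (100 mg) and homogenized in ice-cold 1.15% KCl. SDS, acetate buffer pH 3.5 and 0.8% TBA were added and the mixture heated at 95 °C for 60 min. It was extracted with n-butanol:pyridine (15:1), centrifuged, and the organic layer read at 532 nm. Results given as nmol MDA/100 mg tissue (ε 1.56 × 10⁵ cm⁻¹ M⁻¹).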

In data set [5] the test system is Rattus norvegicus. As to the kind of experiment: Hepatotoxicity in po dosed Wistar albino rat assessed as serum glutamate oxaloacetate transaminase activity administered at equimolar oral dose relative to 10 mg/kg flurbiprofen after 15 days. It is filed as toxicity, organism-based. Also on record: dose 10 mg/kg, route oral. Particulars: in vivo, 360 h. Put shortly: (§2)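 Wistar albino rats of either sex, 150–200 g, n=6 per group, given oral doses in 0.5% w/v CMC once daily for 15 days; controls received vehicle. Retro-orbital blood was clotted 45 min at room temperature and serum separated by centrifugation at 2500 rpm for 15 min for the biochemical assays. ANOVA with Dunnett's test against control.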

For data set [6], the system named is Rattus norvegicus. As to the kind of experiment: Hepatotoxicity in po dosed Wistar albino rat assessed as serum glutamate pyruvate transaminase activity administered at equimolar oral dose relative to 10 mg/kg flurbiprofen after 15 days. It is filed as toxicity, organism-based. Also on record: dose 10 mg/kg, route oral. Conditions: in vivo, 360 h. Summed up: as §2

Data set [7] concerns Rattus norvegicus. In words: Hepatotoxicity in po dosed Wistar albino rat assessed as total protein content administered at equimolar oral dose relative to 10 mg/kg flurbiprofen after 15 days. Particulars: in vivo, 360 h. Also on record: dose 10 mg/kg, route oral. It is filed as toxicity, organism-based. Put shortly:
as §2

Data set [8] has as its system Rattus norvegicus. In words: Hepatotoxicity in po dosed Wistar albino rat assessed as total albumin content administered at equimolar oral dose relative to 10 mg/kg flurbiprofen after 15 days. It is filed as toxicity, organism-based. Also on record: dose 10 mg/kg, route oral. Conditions: in vivo, 360 h. Summed up:
as §2

Each structure is given as a SMILES string.

Consider `CC(C)Cc1ccc(C(C)c2nnc(COc3ccc(-c4ccccc4)cc3)o2)cc1` (configuration not stated), for which the results for the inhibition in vivo in the data set on Rattus norvegicus [1], in the data set with Rattus norvegicus [2] and in the data set with Mus musculus were 77.3%, 79.5% and 72.8%, respectively. For the same compound, in the data set on Rattus norvegicus [3], the UI is given as 0.75. Also, the Activity in the data set filed under Rattus norvegicus [4] was determined as 5.28 nmol; in the data set on Rattus norvegicus [5], 141.09 U/ml; in the data set with Rattus norvegicus [6] it was 29.17 U/ml; in the data set with Rattus norvegicus [7], 1.92 g/dL; with Rattus norvegicus [8], 1.72 g/dL.
Turning to `Cc1ccccc1Nc1nnc(COc2ccc(-c3ccccc3)cc2)s1`, the inhibition in vivo was determined as 25% with Rattus norvegicus [1] and 29.5% in the data set on Rattus norvegicus [2].
The like results for `c1ccc(-c2ccc(OCc3nnc(-c4ccccc4)o3)cc2)cc1` were, in that order, 18.2% and 18.2%.
The like results for `Clc1ccccc1-c1nnc(COc2ccc(-c3ccccc3)cc2)o1` were, in that order, 59.1% and 63.6%.
The like results for `Clc1ccc(OCc2nnc(COc3ccc(-c4ccccc4)cc3)o2)c(Cl)c1` were, in that order, 29.5% and 29.5%.
`COc1ccc2cc(C(C)c3nnc(COc4ccc(-c5ccccc5)cc4)o3)ccc2c1` (configuration not stated): the inhibition in vivo in the data set on Rattus norvegicus [1] and with Rattus norvegicus [2] was 25% each time.
As for `CCCCNc1nnc(COc2ccc(-c3ccccc3)cc2)s1`, the inhibition in vivo with Rattus norvegicus [1] and in the data set with Rattus norvegicus [2] was 27.3% each time.
As for `Sc1nnc(COc2ccc(-c3ccccc3)cc2)n1-c1ccc(Cl)cc1`, the values for the inhibition in vivo in the data set with Rattus norvegicus [1] and in the data set on Rattus norvegicus [2] were 15.9% and 18.2%, respectively.
With `Clc1ccc(Nc2nnc(COc3ccc(-c4ccccc4)cc3)s2)cc1`, the inhibition in vivo was 52.3% with Rattus norvegicus [1] and 54.5% in the data set on Rattus norvegicus [2].
The like results for `Fc1ccc(Nc2nnc(COc3ccc(-c4ccccc4)cc3)s2)cc1` were, in that order, 27.3% and 29.5%.
In the case of `Cc1ccc(-n2c(S)nnc2COc2ccc(-c3ccccc3)cc2)c(C)c1`, the inhibition in vivo with Rattus norvegicus [1] and with Rattus norvegicus [2] was 54.5% throughout.
With `CC(C(=O)O)c1ccc(-c2ccccc2)c(F)c1` (configuration not stated) [FLURBIPROFEN], the inhibition in vivo with Rattus norvegicus [1] was found to be 75%; in the data set with Rattus norvegicus [2] it was 79.5%; in the data set on Mus musculus, 69.5%. Moreover, in the data set with Rattus norvegicus [3], the UI was determined as 1.666. Further, the Activity in the data set filed under Rattus norvegicus [4] stood at 7.51 nmol.
Consider `CCCCNc1nnc(COc2ccc(-c3ccccc3)cc2)o1`, for which the inhibition in vivo in the data set with Rattus norvegicus [1] and in the data set on Rattus norvegicus [2] was 15.9% in each case.
On to `Fc1ccc(-n2c(S)nnc2COc2ccc(-c3ccccc3)cc2)cc1`, for which the inhibition in vivo was 75% with Rattus norvegicus [1], 79.5% in the data set on Rattus norvegicus [2] and 30.5% with Mus musculus. Besides, the UI in the data set with Rattus norvegicus [3] was found to be 0.833. For the same compound, in the data set filed under Rattus norvegicus [4], the Activity was 5.34 nmol.
On to `Fc1ccc(Nc2nnc(COc3ccc(-c4ccccc4)cc3)o2)cc1`, for which the inhibition in vivo with Rattus norvegicus [1] and with Rattus norvegicus [2] was 52.3% in each case.
Consider `Cc1ccc(Nc2nnc(COc3ccc(-c4ccccc4)cc3)s2)c(C)c1`, for which the inhibition in vivo in the data set with Rattus norvegicus [1] and with Rattus norvegicus [2] was 56.8% throughout.
Turning to `Cc1ccccc1-n1c(S)nnc1COc1ccc(-c2ccccc2)cc1`, the values for the inhibition in vivo with Rattus norvegicus [1] and in the data set on Rattus norvegicus [2] were 56.8% and 59.1%, respectively.
Regarding `CCCCn1c(S)nnc1COc1ccc(-c2ccccc2)cc1`, the inhibition in vivo was found to be 75% in the data set with Rattus norvegicus [1], 81.8% in the data set with Rattus norvegicus [2] and 58.2% with Mus musculus. For the same compound, the UI with Rattus norvegicus [3] is 0.666. For the same compound, the Activity in the data set listed under Rattus norvegicus [4] came out at 5.19 nmol; with Rattus norvegicus [5] it was 138 U/ml; in the data set with Rattus norvegicus [6], 22.67 U/ml; in the data set on Rattus norvegicus [7], 1.82 g/dL; in the data set with Rattus norvegicus [8] it was 0.71 g/dL.
In the case of `Clc1ccc(-c2nnc(COc3ccc(-c4ccccc4)cc3)o2)c(Cl)c1`, the values for the inhibition in vivo in the data set on Rattus norvegicus [1] and with Rattus norvegicus [2] were 56.1% and 57.6%, respectively.
As for `Brc1ccc(Nc2nnc(COc3ccc(-c4ccccc4)cc3)s2)cc1`, the inhibition in vivo in the data set with Rattus norvegicus [1] and in the data set with Rattus norvegicus [2] was 63.6% throughout.
Turning to `Clc1ccc(-c2nnc(COc3ccc(-c4ccccc4)cc3)o2)cc1`, the figures for the inhibition in vivo in the data set on Rattus norvegicus [1], in the data set with Rattus norvegicus [2] and in the data set with Mus musculus were 75%, 77.3% and 16.9%, respectively. The UI in the data set with Rattus norvegicus [3] is on record as 1. For the same compound, the Activity in the data set filed under Rattus norvegicus [4] turned out to be 5.88 nmol.
Turning to `Sc1nnc(COc2ccc(-c3ccccc3)cc2)n1-c1ccc(Br)cc1`, the inhibition in vivo in the data set with Rattus norvegicus [1] and in the data set with Rattus norvegicus [2] was 31.8% each time.

The record behind these values is ChEMBL document CHEMBL1154475, “1,3,4-Oxadiazole/thiadiazole and 1,2,4-triazole derivatives of biphenyl-4-yloxy acetic acid: synthesis and preliminary evaluation of biological properties” (Eur J Med Chem, 2008).
